Experimental data from different studies.
Compare with care: the assays were run in different laboratories. pIC50: −log10 of the molar value.
Cell line: MCF7
Observed: cell growth or viability

O=S(=O)([O-])c1ccc(O)c(C=NNC(=S)Nc2cccc3ccccc23)c1.[Na+] — IC50 (MTT; 48 h): > 800 µg/mL
O=C1CS/C(=N\c2cc(C(F)(F)F)ccc2-c2nnc(N3C(=O)CS/C3=N\c3cccc(Cl)c3)s2)N1c1cccc(Cl)c1 — pIC50 (MTT): 4.31
COc1ccc(-n2cc(CNC(=O)[C@@]3(C)[C@H](O)CC[C@@]4(C)[C@H]3CC[C@]3(C)[C@@H]4C(=O)C=C4[C@@H]5[C@@H](C)[C@H](C)CC[C@]5(C)CC[C@]43C)nn2)cc1 — pIC50 (MTT; 24 h): 4.10
CN(C)C(=O)Nc1nc2ccc(Br)cc2c(=O)n1-c1ccccc1 — pIC50 (MTT; 48 h): 3.96
CN(C)C(=S)[N-]N=C(c1ccccn1)c1ccccn1.[O]=[V+]=[O] — pIC50 (MTT): 6.05
Fc1ccc2c(-c3nnc(Cc4ccccc4)[nH]3)nn(Cc3ccc(Cl)cc3Cl)c2c1 — pIC50 (48 h): 3.72
Nc1ccn([C@@H]2O[C@H](CO)[C@@H](O)C2(F)F)c(=O)n1 — IC50 (MTT; 24 h): 2.75 µg/mL
O=[N+]([O-])c1cc(I)c(O)c(C=NNc2ccc(Cl)cc2)c1 — pIC50 (MTT; 24 h): 4.85
O=C1C(=Nc2ccc(Cl)cc2)c2ccccc2N1Cc1ccc([N+](=O)[O-])cc1 — pIC50 (MTT; 48 h): 5.58
C/C(=N\NC(=O)/N=C(\C)c1c(O)c2ccccc2oc1=O)c1c(O)c2ccccc2oc1=O — pIC50 (MTT; 48 h): 4.90
O=c1c2cc(Cl)cc(Cl)c2nc(NNc2cccc(Cl)c2)n1-c1ccccc1 — pIC50 (MTT; 48 h): < 3.70
Cc1nc2ccc(-c3cccc(F)c3)cc2c(O)c1C(=O)O — pIC50 (MTT; 48 h): ≤ 4.00
C(=N\Nc1cc(N/N=C/c2ccc3ccccc3n2)ncn1)/c1ccc2ccccc2n1 — pIC50 (MTT; 48 h): 4.46
COc1cccc(N=C2SCC(=O)N2c2nnc(-c3ccc(C(F)(F)F)cc3N=C3SCC(=O)N3c3cccc(OC)c3)s2)c1 — pIC50 (MTT): 4.11
Fc1ccc2c(-c3nnc(Cc4ccccc4)s3)nn(Cc3ccccc3)c2c1 — pIC50 (48 h): 3.79
CCOC(=O)C(=CNc1ccc(Oc2ccccc2)cc1)C(=O)OCC — pIC50 (MTT; 48 h): 3.94
O=C(/C=C/c1ccc(F)cc1)c1nc2ccccc2n1Cc1cn([C@@H]2O[C@H](CO)[C@H](O)[C@H](O)[C@H]2O)nn1 — pIC50 (LDH; 48 h): 5.70
O=C1Nc2ccccc2C1=Nc1ccccc1Br — pIC50 (MTT; 48 h): < 4.00
COc1ccc(C=NNC(=O)c2cc(-c3ccccc3)n(-c3ccc(S(N)(=O)=O)cc3)n2)cc1OC — pIC50 (fluorescence; 48 h): 4.68
O=C(O)c1c[nH]c2ccc(Oc3ccccc3)cc2c1=O — pIC50 (MTT): ≤ 3.70
COC(=O)c1ccc2c(c1)NC(=O)/C2=C(\Nc1ccc(N(C)C(=O)CN2CCN(C)CC2)cc1)c1ccccc1 — pIC50 (MTT; 24 h): 6.01
COc1ccc(N(Cc2csc(-c3ccccc3)n2)C(=O)CCCCCC(=O)NO)cc1 — pIC50 (MTT; 72 h): 5.51
O=C1/C(=C/c2ccc3ccccc3c2O)NC(=S)N1c1ccccc1 — IC50 (MTT): 8.1 µg/mL
CC(=NNC(=O)c1cc(-c2ccccc2)n(-c2ccc(S(N)(=O)=O)cc2)n1)c1ccc(C)cc1 — pIC50 (fluorescence; 48 h): 4.73
CCC(C(=O)N1C(=O)C(=Nc2ccc(Cl)cc2Br)c2ccccc21)c1ccccc1 (centres unmarked) — pIC50 (MTT; 48 h): 4.47
C[C@H]1[C@H](C)CC[C@]2(C)CC[C@]3(C)C(=CC(=O)[C@@H]4[C@@]5(C)CC[C@@H](O)[C@](C)(C(=O)NCc6cn(-c7ccc(Cl)cc7)nn6)[C@@H]5CC[C@]43C)[C@H]12 — pIC50 (MTT; 24 h): 3.87
CC(C)[C@@H](CS(=O)(=O)C(C)C)N1C(=O)[C@@](C)(CC(=O)O)C[C@H](c2cccc(Cl)c2)[C@H]1c1ccc(Cl)cc1 — pIC50 (ATP luminescence; 48 h): ~5.41
CO[C@H]1[C@H](O[C@H]([C@H]2O[C@@H](n3ccc(=O)[nH]c3=O)[C@H](O)[C@@H]2O)[C@H](NCCCNC(=O)[C@@H](NC(=O)[C@@H](NC(=O)N[C@H](C(=O)O)C(C)C)[C@@H]2CCN=C(N)N2)[C@@H](OC(=O)CCCCCCCCCCCCN(O)C(=N)N)C(C)C)C(=O)O)O[C@H](CN)[C@H]1O — pIC50 (WST-1): 6.02
C#CCn1c(C2CC(c3ccc(F)cc3)=NN2C(C)=O)nc2ccccc21 (centres unmarked) — pIC50 (LDH; 48 h): 5.53
Cc1nc2ccc(-c3ccc(F)cc3F)cc2c(O)c1C(=O)O — pIC50 (MTT; 48 h): ≤ 4.00
CC(C)c1cccc(C(C)C)c1N=C1C(=O)Nc2ccccc21 — pIC50 (MTT; 48 h): 6.16
COc1ccccc1/C=N/N=C1\C(=O)Nc2ccccc21 — IC50 (MTT; 48 h): 22.1 µg/mL
O=C(/C=C/c1ccc(F)cc1)c1nc2ccccc2n1Cc1cn([C@@H]2OC[C@@H](O)[C@H](O)[C@H]2O)nn1 — pIC50 (LDH; 48 h): 5.69
COc1cc(C=NNC(=O)c2cc(-c3ccccc3)n(-c3ccc(S(N)(=O)=O)cc3)n2)cc(OC)c1OC — pIC50 (fluorescence; 48 h): 4.67
Cc1noc(-c2nn(Cc3ccc(Cl)cc3Cl)c3ccccc23)n1 — pIC50 (48 h): 4.32
Cc1cccc([N+](=O)[O-])c1N=C1SCC(=O)N1c1nnc(-c2ccc(C(F)(F)F)cc2N=C2SCC(=O)N2c2c(C)cccc2[N+](=O)[O-])s1 — pIC50 (MTT): 4.27
C(=N\Nc1cc(N/N=C/c2cccc3cccnc23)ncn1)/c1cccc2cccnc12 — pIC50 (MTT; 48 h): 5.15
Cc1cccc(N=C2C(=O)N(Cc3ccc(Br)cc3)c3ccccc32)c1 — pIC50 (MTT; 48 h): 5.01
O=C(O)c1cn(Cc2ccc(C(F)(F)F)cc2)c2ccc(Oc3ccccc3)cc2c1=O — pIC50 (MTT; 48 h): 4.67
S=C(N/N=C/c1cccc2cc3ccccc3nc12)Nc1ccccc1 — pIC50 (MTT; 48 h): < 4.30
NNc1nc2ccc(Br)cc2c(=O)n1-c1ccc(F)cc1 — pIC50 (MTT; 48 h): 5.00
COc1cccc2c1C(=O)c1c(O)c3c(c(O)c1C2=O)C[C@@](O)(C(=O)CO)C[C@@H]3O[C@H]1C[C@H](N)[C@H](O)[C@H](C)O1 — pIC50 (MTT; 24 h): 5.40
O=C1C(Cl)=C(n2cncn2)C(=O)c2ccccc21 — IC50 (MTT; 24 h): 26.8 µg/mL
O=C1Nc2ccccc2C1=Nc1cccc(Cl)c1 — pIC50 (MTT; 48 h): < 4.00
CN1CCC(NC2CCc3[nH]c4c(C(N)=O)ccc(-c5ccccc5Cl)c4c3C2)CC1 (centres unmarked) — pIC50: 7.79
FC(F)(F)c1ccc(-c2noc(-c3nn(Cc4ccc(Cl)cc4Cl)c4ccccc34)n2)cc1 — pIC50 (48 h): 3.78
O=C1C(=Nc2cccc(Cl)c2)c2ccccc2N1Cc1ccc([N+](=O)[O-])cc1 — pIC50 (MTT; 48 h): 5.16
O=C1CSC(=Nc2cc(C(F)(F)F)ccc2-c2nnc(N3C(=O)CSC3=Nc3ccc([N+](=O)[O-])cc3)s2)N1c1ccc([N+](=O)[O-])cc1 — pIC50 (MTT): 4.10
O=C1C(=Nc2ccc(Cl)cc2Br)c2ccccc2N1Cc1ccc(Br)cc1 — pIC50 (MTT; 48 h): 5.60
O=[N+]([O-])c1cc(I)c(O)c(C=NNc2ccc(Br)cc2)c1 — pIC50 (MTT; 24 h): 4.86
COc1cccc(Nc2nc(-c3ccncc3)nc3c2CNCC3)c1 — pIC50 (MTT): 4.52
CC1CCC(C(C)C)C(OC2=C(Cl)C(=O)c3ccccc3C2=O)C1 (centres unmarked) — IC50 (MTT; 24 h): 21.9 µg/mL
O=C(C=Cc1ccc(OCCCCOc2ccc(C=CC(=O)c3cccs3)cc2)cc1)c1cccs1 — pIC50 (MTT; 48 h): 3.87
CCOC(=O)c1c(C)nc2ccc(-c3ccc(F)c(F)c3)cc2c1O — pIC50 (MTT; 48 h): 4.92
C/C(=N\N=C(/C)c1c(O)c2ccccc2oc1=O)c1c(O)c2ccccc2oc1=O — pIC50 (MTT; 48 h): 4.47
CNC(=S)N/N=C/c1cccc2cc3ccccc3nc12 — pIC50 (MTT; 48 h): 4.73
